Candida biofilm: clotrimazole potentiators killing Candida biofilms, primary screen, with clotrimazole, Alamar Blue | C. albicans biofilm + clotrimazole | inhibition, % at 6 µM | actives 0.14% (n = 85,000);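 active = inhibition above 20%; inactive = inhibition below 20%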;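 note: preformed 24 hr biofilms exposed to compound for 48 hr; 0% = biofilm without compound and 100% = blank killed by clotrimazole plus chlorhexidine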
PostGolgi yeast: phenotypic screen on post-Golgi transport, primary screen. post-Golgi transport phenotypic cell assay. inhibition, % at 10 µM. actives 0.9% (n = 98,000). AID 739, 2007;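 note: yeast cells grown in 1536-well plates; yeast grown about 18 h at 30C before absorbance read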
tolC growth inh: growth inhibitors of E. coli tolC mutant, primary screen, strain BW25113 ΔtolC::kan, 384-well | OD615 | growth inhibition, % at 10 µM (by protocol) | actives 2.2% (n = 65,000);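 active = growth inhibition at or above a cutoff equal to the mean over every tested compound plus 3 SD, cut at about 60% in these data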;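 note: growth measured after 20 h incubation at 37 °C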
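Doses: one dose of 10 µM final / Material: E. coli BW25113 ΔtolC::kan, tolC deletion mutant strain / Buffer or medium: LB with kanamycin 50 µg/mL / Evaluation: percent growth inhibition / Detection: optical density read at 615 nm / Incubation: 37 °C, 20 h exposure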
E coli WT exp: growth inhibitors of wild-type E. coli, primary screen, strain BW25113, expanded library, OD600 | OD600 absorbance | AID 710, 2007 | growth inhibition, % at 100 µM | actives 0.15% (n = 98,000);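 active = growth inhibition above about 50% at one test dose, limit read from the data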;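 note: growth measured after 20 h incubation at 37 °C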
PTK2B oligo ant: antagonists of Pyk2 self-association, primary screen, Q293 cells, FERM NanoBiT luminescence, HTS; actives 0.83% (n = 99,000); z-score (the deposit names both 25 µM and 10 µM); stronger effect = lower value; Protein-tyrosine kinase 2-beta (Homo sapiens), Q14289;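 active = Z-score of -3 or lower, scaled per plate to the spread of control and sample wells; inactive = z-score above -3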;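 note: negative z-score means lost luminescence so less FERM oligomerization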
PostGolgi ctrl: growth inhibition of yeast control strain, primary screen, counter-screen for post-Golgi transport modulator project | inhibition, % at 10 µM | actives 5% (n = 98,000) | AID 738, 2007 | efflux-deficient yeast background strain, growth absorbance A615, 16 h
* hit, by the source's call; nt = not tested or not shown. Most compounds without a hit are left out; they make up all but 6.5% or so of the library. Cut-off read from the data, not from the text of the source, unless noted: active = inhibition above about 30%; inactive = the rest.

SMILES	Candida biofilm	PostGolgi yeast	tolC growth inh	E coli WT exp	PTK2B oligo ant	PostGolgi ctrl
CCOC(=O)c1ccccc1NC1c2ccccc2C(=O)N1c1ccc(C)cn1 (stereo not drawn)	4	-5	29	-4	nt	48*
Cn1c(COc2ccc(Cl)cc2)nnc1SCc1ncc(-c2ccccc2)o1	9	21	54	-3	0.68	47*
O=C1CC(NCc2ccc3c(c2)OCO3)C(=O)N1Cc1ccc2c(c1)OCO2 (stereo not drawn)	1	5	9	-9	1.1	7
COC(=O)NC(=S)Nc1ccc(Oc2ccc(Cl)cc2Cl)c(Cl)c1	4	nt	nt	nt	0.13	nt
CC1CCN(S(=O)(=O)c2ccc3ccccc3c2)CC1	4	5	nt	6	-2.4	34*
COc1cc(Cl)c(C)cc1NC(=O)COC(=O)c1cnc(C)cn1	9	4	-20	0	0.62	6
Cc1cccc(OCc2nc3c4c(ncn3n2)-c2ccccc2CC42CCCC2)c1	nt	nt	nt	nt	0.66	nt
COc1ccc(N(CC(=O)NCc2cccs2)S(=O)(=O)c2cccnc2)cc1	-11	-7	-4	6	nt	30*
Cc1onc(-c2ccccc2)c1C(=O)Nc1nc2c(s1)CCCC2	-2	-8	30	-3	-3.4*	34*
O=C(c1ccco1)N1c2ccccc2Sc2ccccc21	nt	4	49	-16	-1.4	32*
c1ccc(CSc2nnc(-c3cccnc3)o2)cc1	1	nt	nt	nt	-0.21	nt
O=C(c1noc2c1CCCC2)N1CCN(c2ccc(F)cc2)CC1	3	4	-1	0	-0.18	34*
c1ccc(-n2cnc3cc(NCc4ccncc4)ccc32)cc1	8	-2	28	17	-3.4*	12
COc1ccc(-c2nc3n(n2)C(c2ccccc2)C2=C(CCCC2=O)N3)cc1OC (stereo not drawn)	3	4	9	3	-1.6	-7
COC(=O)c1ccc(CN(c2ccc(C)cc2)S(=O)(=O)c2ccc3c(c2)OCCO3)o1	10	-7	41	-27	-3.3*	21
CCCCCCC(=O)N1CCC(c2nc3c(nnn3Cc3ccccc3Cl)c(=O)[nH]2)CC1	7	-4	100*	2	-1.2	8
O=C(CCNS(=O)(=O)c1cccc2nonc12)NC1CCCc2ccccc21 (stereo not drawn)	2	-8	-4	-5	0.08	32*
CC(C)Oc1ccc(NC(=O)c2ccncc2)cc1	7	0	-12	-1	0.91	-1
O=C(Nc1ccc(Cl)cn1)c1ccc(-c2cc(Cl)ccc2Cl)o1	nt	2	nt	-5	nt	-1
O=C(COC(=O)Cc1ccsc1)NC1CCCCCC1	5	-5	-8	10	-0.12	18
CCN(CC)S(=O)(=O)c1ccc(NCc2ccccc2)nc1	5	-4	-11	1	0.46	38*
COc1ccc(OC)c(C2=NOC(C(=O)N3CCCc4ccccc43)C2)c1 (stereo not drawn)	4	-7	nt	0	-1.3	8
CCOC(=O)N1CCN(S(=O)(=O)c2cc(Br)cc3c2N(C(=O)CC)CC3)CC1	4	20	6	-2	-0.33	1
O=[N+]([O-])/C=C/c1cn(Cc2ccccc2)c2ccccc12	nt	-1	nt	-13	-0.49	43*
Cn1c(=O)c(Cc2ccccc2)c(O)c2ccccc21	3	2	nt	1	-0.08	49*
SMILES	Candida biofilm	PostGolgi yeast	tolC growth inh	E coli WT exp	PTK2B oligo ant	PostGolgi ctrl
CCC(=O)n1nc(-c2ccc(Cl)cc2)nc1NCc1ccccc1	8	-2	nt	-5	nt	4
CCOC(=O)CC1C(=O)NC2CCCCC2N1C(=O)Nc1ccc(Cl)cc1 (stereo not drawn)	10	-9	1	0	-0.02	13
O=C(NC(=O)N1CCN(c2ccccc2F)CC1)c1ccccc1	1	3	-11	-7	0.01	15
CCOC(=O)C1=NN(C(=O)Nc2cccc(C(F)(F)F)c2)C2C(=O)N(c3cccc(C(F)(F)F)c3)C(=O)C12 (stereo not drawn)	nt	1	nt	-4	0.48	2
N#Cc1c(NC(=O)CSc2n[nH]c(N)n2)oc(-c2ccccc2)c1-c1ccccc1	2	1	nt	-2	-3.4*	4
CC1(C)CC(=O)C=C(NCCN2CCN(C(=O)Nc3ccc(Cl)c(Cl)c3)CC2)C1	5	-3	61*	14	-0.59	4
Cc1ccc(C(C)C)cc1OCCOCCN1CCCC1	2	-7	nt	7	-0.55	11
CC(C)N(Cc1nc(-c2ccccc2)no1)C(=O)COc1ccccc1	1	0	5	2	nt	12

Bioassay records (PubChem)
